Test results published in ChEMBL document CHEMBL2086336, “Small molecule suppression of carbapenem resistance in NDM-1 producing Klebsiella pneumoniae” (ACS Med Chem Lett, 2012).
Active and inactive are the calls of the source.

Assays:
Klebsiella pneumoniae [1] = experiment: Antibacterial activity against Klebsiella pneumoniae BAA 2146 expressing NDM-1 after 16 hrs by broth microdilution technique; assay type: functional; conditions: BAA 2146, 16 h
In short: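 MIC of the 2-AI compound alone, determined by modified broth microdilution in cation-adjusted Mueller Hinton broth (CAMHB).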

Klebsiella pneumoniae [2] = experiment: Potentiation of imipenem antibacterial activity against Klebsiella pneumoniae BAA 2146 expressing NDM-1 assessed as reduction in imipenem MIC at 50 uM after 16 hrs by broth microdilution technique; assay type: functional
In short: (§1)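 Modified broth microdilution: imipenem or meropenem MIC measured in CAMHB supplemented with a fixed concentration of the 2-AI compound. Fold reduction is taken against the carbapenem MIC without compound.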

Klebsiella pneumoniae [3] = experiment: Potentiation of meropenem antibacterial activity against Klebsiella pneumoniae BAA 2146 expressing NDM-1 assessed as reduction in meropenem MIC at 50 uM after 16 hrs by broth microdilution technique; assay type: functional, organism-based; in short: as §1
Klebsiella pneumoniae [4] = experiment: Potentiation of imipenem antibacterial activity against Klebsiella pneumoniae BAA 2146 expressing NDM-1 assessed as reduction in imipenem MIC at 30 uM after 16 hrs by broth microdilution technique; assay type: functional; in short: as §1
Klebsiella pneumoniae [5] = experiment: Potentiation of meropenem antibacterial activity against Klebsiella pneumoniae BAA 2146 expressing NDM-1 assessed as reduction in meropenem MIC at 30 uM after 16 hrs by broth microdilution technique; assay type: functional; in short: as §1
Klebsiella pneumoniae [6] = experiment: Potentiation of imipenem antibacterial activity against Klebsiella pneumoniae BAA 2146 expressing NDM-1 assessed as reduction in imipenem MIC at 40 uM after 16 hrs by broth microdilution technique; assay type: functional
Klebsiella pneumoniae [7] = experiment: Potentiation of imipenem antibacterial activity against Klebsiella pneumoniae BAA 2146 expressing NDM-1 assessed as increase in log reduction in CFU of imipenem at 30 uM at 4 to 16 hrs relative to control; assay type: functional, organism-based
In short: (§2)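 Time-kill: cultures grown in CAMHB with imipenem (2–32 μg/mL) with or without 30 μM compound. Bacteria were plated at time points up to 16 h and viable CFU enumerated. Log reduction in CFU/mL is relative to untreated control; ≥2 log₁₀ drop versus antibiotic alone counted as synergy.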

Klebsiella pneumoniae [8] = experiment: Potentiation of imipenem antibacterial activity against Klebsiella pneumoniae BAA 2146 expressing NDM-1 assessed as decreased regrowth at 30 uM at 4 to 16 hrs relative to control; assay type: functional, organism-based
In short: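 Time-kill: K. pneumoniae BAA-2146 (NDM-1) grown in CAMHB with imipenem (2, 8 or 32 μg/mL in figure; 16 and 4 μg/mL also reported) with or without additive at 30 μM. Viable CFU counted by plating at time points up to 16 h; log reduction in CFU/mL versus untreated control. Synergy defined as ≥2 log10 CFU decrease versus antibiotic alone.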

Klebsiella pneumoniae [9] = experiment: Antibacterial activity against Klebsiella pneumoniae BAA 2146 expressing NDM-1 assessed as reduction in CFU at 30 uM after 16 hrs relative to control; assay type: functional, organism-based; in short: as §2
Klebsiella pneumoniae [10] = experiment: Potentiation of imipenem antibacterial activity against Klebsiella pneumoniae BAA 1705 expressing KPC-2 assessed as reduction in imipenem MIC at 30 uM after 16 hrs by broth microdilution technique; assay type: functional
In short: (§3)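 Modified broth microdilution in cation-adjusted Mueller Hinton broth. The adjuvant's own MIC is measured first in CAMHB. Antibiotic MICs (imipenem/meropenem, or cefotaxime for the ESBL strain) are then determined in CAMHB supplemented with the 2-aminoimidazole at a fixed concentration of ≤30% of its own MIC. Reduction is reported as fold change versus the antibiotic MIC without adjuvant.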

Klebsiella pneumoniae [11] = experiment: Potentiation of cefotaxime antibacterial activity against Klebsiella pneumoniae ATCC 700603 expressing extended spectrum beta-lactamase assessed as reduction in cefotaxime MIC at 30 uM after 16 hrs by broth microdilution technique; assay type: functional; in short: as §3
Klebsiella pneumoniae [12] = experiment: Antibacterial activity against Klebsiella pneumoniae BAA 2146 expressing NDM-1 assessed as intact to permeabilized cell membrane ratio at 30 uM after 1 hr by SYTO9/PI-based fluorimetry relative to control; assay type: functional
In short: (§4)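 Membrane damage was measured by Baclight assay after 1 h exposure of the NDM-1 strain to compound. The intact/permeabilized membrane ratio is expressed as % of DMSO-only treated control bacteria.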

[13] = Hemolytic activity against defibrinated sheep blood after 1 hr by UV-spectrophotometry; assay type: ADME, tissue-based, Ovis aries; conditions: read-out: HD50
In short: (§5)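 Hemolysis was tested on mechanically defibrinated sheep blood. Lysis is expressed relative to a positive control. HD₅₀ is the concentration lysing 50% of cells versus that control.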

[14] = Hemolytic activity against defibrinated sheep blood at 30 uM after 1 hr by UV-spectrophotometry relative to control; assay type: ADME, tissue-based, Ovis aries; conditions: read-out: Activity; in short: as §5
Klebsiella pneumoniae [15] = experiment: Antibacterial activity against Klebsiella pneumoniae BAA 2146 expressing NDM-1 assessed as intact to permeabilized cell membrane ratio at 50 uM after 1 hr by SYTO9/PI-based fluorimetry relative to control; assay type: functional; in short: as §4
Klebsiella pneumoniae [16] = experiment: Potentiation of carbapenem antibacterial activity against Klebsiella pneumoniae BAA 2146 expressing NDM-1 assessed as reduction in carbapenem MIC at 50 uM after 16 hrs by broth microdilution technique; assay type: functional; in short: as §3

Compound	MIC (Klebsiella pneumoniae [1])	Activity (Klebsiella pneumoniae [2])	Activity (Klebsiella pneumoniae [3])	other results
CC(C)(C)c1ccc(-c2c[nH]c(N)n2)cc1.Cl	200 µM	–	–	–
CCCCCCc1ccc(-c2nc(N)[nH]c2-c2ccccc2)cc1.Cl	> 200 µM	inactive	inactive	–
CCCCCCc1ccc(-c2nc(N)[nH]c2-c2ccc3ccccc3c2)cc1.Cl	> 200 µM	inactive	inactive	–
CCCCCCc1ccc(-c2c[nH]c(N)n2)cc1.Cl	100 µM	–	–	fold change (FC) (Klebsiella pneumoniae [4]): 16; fold change (FC) (Klebsiella pneumoniae [5]): 16; fold change (FC) (Klebsiella pneumoniae [6]): 64; fold change (FC) (Klebsiella pneumoniae [2]): 256; Activity (Klebsiella pneumoniae [7]): Active; Activity (Klebsiella pneumoniae [8]): Active; Activity (Klebsiella pneumoniae [9]): inactive; fold change (FC) (Klebsiella pneumoniae [10]): 16; fold change (FC) (Klebsiella pneumoniae [11]): 8; Activity (Klebsiella pneumoniae [12]): 8.5%; HC50 at 1 h [13]: > 500 µM; hemolysis at 1 h, 30 µM [14]: 2.5%
CCCCCCc1ccc(-c2nc(N)[nH]c2Cc2ccccc2)cc1.Cl	> 200 µM	inactive	inactive	–
CCCCCc1ccc(-c2c[nH]c(N)n2)cc1.Cl	100 µM	–	–	–
CCCCc1ccc(-c2c[nH]c(N)n2)cc1.Cl	200 µM	–	–	–
CCCCCCc1ccc(-c2nc(N)[nH]c2CCCCCC)cc1.Cl	> 200 µM	–	–	Activity (Klebsiella pneumoniae [4]; 50 uM, in the assay text read “at 50 uM” for “at 30 uM”): inactive; fold change (FC) (Klebsiella pneumoniae [5]): 2; Activity (Klebsiella pneumoniae [12]): 8.13%
Cl.Nc1nc(-c2ccc(-c3ccccc3)cc2)c[nH]1	> 200 µM	–	–	–
CCCCCCc1ccc(-c2nc(N)[nH]c2CCC)cc1.Cl	100 µM	–	–	–
CCCCCCc1ccc(-c2nc(N)[nH]c2CC(C)C)cc1.Cl	200 µM	inactive	inactive	–
CCCCCCCc1ccc(-c2c[nH]c(N)n2)cc1.Cl	200 µM	–	–	Activity (Klebsiella pneumoniae [15]): 21.2%; fold change (FC) (Klebsiella pneumoniae [16]): 2
CCCCCCc1ccc(-c2nc(N)[nH]c2C)cc1.Cl	100 µM	–	–	fold change (FC) (Klebsiella pneumoniae [4]): 8; fold change (FC) (Klebsiella pneumoniae [5]): 8
